In ChEMBL document CHEMBL3046475, “Inhibition of tobacco bacterial wilt with sulfone derivatives containing an 1,3,4-oxadiazole moiety” (J Agric Food Chem, 2012):
Values after ≈ are worked out from the molar mass of the structure shown.

Columns and labels:
Ralstonia solanacearum [1] = experiment: Antibacterial activity against Ralstonia solanacearum assessed as growth inhibition at 500 ug/ml by turbidometer test (beneficial crop tobacco plant); format: functional
Ralstonia solanacearum [2] = experiment: Antibacterial activity against Ralstonia solanacearum assessed as growth inhibition at 200 ug/ml by turbidometer test (beneficial crop tobacco plant); format: functional
Ralstonia solanacearum [3] = experiment: Antibacterial activity against Ralstonia solanacearum in tobacco plant assessed as plant morbidity at 500 ug/ml measured after 14 days of spraying under green house conditions; format: functional
How it was run: (§1)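 Tobacco seedlings were raised by floating cultivation at 25 °C for 30 d, then transplanted at about the three-leaf stage into pots of 500 g soil, one plant per pot. Plants were sprayed with compound solutions. Morbidity and disease index were recorded per a standard disease investigation and classification protocol at 7, 14 and 21 d, with blank and negative controls.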

Ralstonia solanacearum [4] = experiment: Antibacterial activity against Ralstonia solanacearum in tobacco plant assessed as disease index at 500 ug/ml measured after 7 days of spraying under green house conditions; format: functional; how it was run: as §1
Ralstonia solanacearum [5] = experiment: Antibacterial activity against Ralstonia solanacearum in tobacco field assessed as inhibition of disease at 405 g/ha measured after 14 days of spraying; format: functional
How it was run: (§2)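 Field trial with foliar spraying, scored 7, 14 and 21 d after treatment. Disease index = (4W + 3X + 2Y + Y)/4A from the plant disease classification sums. Inhibition % = (CK − PT1)/CK × 100, where CK is an untreated blank field. Statistics by ANOVA.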

Ralstonia solanacearum [6] = experiment: Antibacterial activity against Ralstonia solanacearum in tobacco plant assessed as disease index at 500 ug/ml measured after 14 days of spraying under green house conditions; format: functional; how it was run: as §1
Ralstonia solanacearum [7] = experiment: Antibacterial activity against Ralstonia solanacearum in tobacco plant assessed as plant morbidity at 500 ug/ml measured after 7 days of spraying under green house conditions; format: functional; how it was run: as §1
Ralstonia solanacearum [8] = experiment: Antibacterial activity against Ralstonia solanacearum in tobacco field assessed as inhibition of disease at 405 g/ha measured after 21 days of spraying; format: functional; how it was run: as §2
Ralstonia solanacearum [9] = experiment: Antibacterial activity against Ralstonia solanacearum in tobacco plant assessed as control efficacy at 500 ug/ml measured after 21 days of spraying under green house conditions; format: functional; how it was run: as §1
Ralstonia solanacearum [10] = experiment: Antibacterial activity against Ralstonia solanacearum in tobacco plant assessed as plant morbidity at 500 ug/ml measured after 21 days of spraying under green house conditions; format: functional; how it was run: as §1
Ralstonia solanacearum [11] = experiment: Antibacterial activity against Ralstonia solanacearum in tobacco plant assessed as control efficacy at 500 ug/ml measured after 14 days of spraying under green house conditions; format: functional; how it was run: as §1
Ralstonia solanacearum [12] = experiment: Antibacterial activity against Ralstonia solanacearum in tobacco plant assessed as disease index at 500 ug/ml measured after 21 days of spraying under green house conditions; format: functional; how it was run: as §1
Ralstonia solanacearum [13] = experiment: Antibacterial activity against Ralstonia solanacearum in tobacco plant assessed as control efficacy at 500 ug/ml measured after 7 days of spraying under green house conditions; format: functional; how it was run: as §1
Ralstonia solanacearum [14] = experiment: Antibacterial activity against Ralstonia solanacearum assessed as growth inhibition by turbidometer test (beneficial crop tobacco plant); format: functional, organism-based
Ralstonia solanacearum [15] = experiment: Antibacterial activity against Ralstonia solanacearum in tobacco field assessed as inhibition of disease at 405 g/ha measured after 7 days of spraying; format: functional; how it was run: as §2
Ralstonia solanacearum [16] = experiment: Antibacterial activity against Ralstonia solanacearum in tobacco field assessed as inhibition of disease at 540 g/ha measured after 14 days of spraying; format: functional, organism-based; how it was run: as §2
Ralstonia solanacearum [17] = experiment: Antibacterial activity against Ralstonia solanacearum in tobacco field assessed as inhibition of disease at 540 g/ha measured after 21 days of spraying; format: functional, organism-based; how it was run: as §2
Ralstonia solanacearum [18] = experiment: Antibacterial activity against Ralstonia solanacearum in tobacco field assessed as inhibition of disease at 540 g/ha measured after 7 days of spraying; format: functional, organism-based; how it was run: as §2
[19] = Ralstonia solanacearum, read-out: EC50

CCS(=O)(=O)c1nnc(-c2ccc(F)c(F)c2)o1
inhibition at 500 µg/mL (Ralstonia solanacearum [1]): 52%
inhibition at 200 µg/mL (Ralstonia solanacearum [2]): 46.7%

CCS(=O)(=O)c1nnc(-c2ccc(OC)c(OC)c2)o1
inhibition at 500 µg/mL (Ralstonia solanacearum [1]): 9.3%
inhibition at 200 µg/mL (Ralstonia solanacearum [2]): 2.8%

CCS(=O)(=O)c1nnc(-c2ccc(F)cc2)o1
inhibition at 500 µg/mL (Ralstonia solanacearum [1]): 100%
Activity (Ralstonia solanacearum [3]): 60%
Activity (Ralstonia solanacearum [4]): 13.3%
inhibition (INH) (Ralstonia solanacearum [5]): 68.8%
Activity (Ralstonia solanacearum [6]): 40%
Activity (Ralstonia solanacearum [7]): 13.3%
inhibition (INH) (Ralstonia solanacearum [8]): 71.9%
Efficacy (Ralstonia solanacearum [9]): 38.3%
Activity (Ralstonia solanacearum [10]): 100%
Efficacy (Ralstonia solanacearum [11]): 59.3%
Activity (Ralstonia solanacearum [12]): 61.7%
Efficacy (Ralstonia solanacearum [13]): 85.5%
EC50 (Ralstonia solanacearum [14]; [19]): 32.1 µg/mL (≈ 125 µM)
inhibition at 200 µg/mL (Ralstonia solanacearum [2]): 100%
inhibition (INH) (Ralstonia solanacearum [15]): 65.3%

Saisentong
inhibition (Ralstonia solanacearum [1]): 100%
inhibition (Ralstonia solanacearum [16]): 71.1%
Activity (Ralstonia solanacearum [3]): 73.3%
Activity (Ralstonia solanacearum [4]): 6.7%
inhibition (Ralstonia solanacearum [17]): 67.3%
Activity (Ralstonia solanacearum [6]): 40%
Activity (Ralstonia solanacearum [7]): 6.7%
Efficacy (Ralstonia solanacearum [9]): 21.7%
Activity (Ralstonia solanacearum [10]): 100%
Efficacy (Ralstonia solanacearum [11]): 59.3%
inhibition (Ralstonia solanacearum [18]): 61.2%
Activity (Ralstonia solanacearum [12]): 78.3%
Efficacy (Ralstonia solanacearum [13]): 92.7%
inhibition (Ralstonia solanacearum [2]): 100%

CS(=O)(=O)c1nnc(-c2ccc(Cl)c([N+](=O)[O-])c2)o1
inhibition at 500 µg/mL (Ralstonia solanacearum [1]): 20.1%
inhibition at 200 µg/mL (Ralstonia solanacearum [2]): 0%

CCS(=O)(=O)c1nnc(-c2ccccc2)o1
inhibition at 500 µg/mL (Ralstonia solanacearum [1]): 100%
Activity (Ralstonia solanacearum [3]): 100%
Activity (Ralstonia solanacearum [4]): 60%
Activity (Ralstonia solanacearum [6]): 86.7%
Activity (Ralstonia solanacearum [7]): 60%
Efficacy (Ralstonia solanacearum [9]): 8.3%
Activity (Ralstonia solanacearum [10]): 100%
Efficacy (Ralstonia solanacearum [11]): 12%
Activity (Ralstonia solanacearum [12]): 91.7%
Efficacy (Ralstonia solanacearum [13]): 34.6%
EC50 (Ralstonia solanacearum [14]; [19]): 39.8 µg/mL (≈ 167 µM)
inhibition at 200 µg/mL (Ralstonia solanacearum [2]): 100%

CCS(=O)(=O)c1nnc(-c2ccc(C)cc2)o1
inhibition at 500 µg/mL (Ralstonia solanacearum [1]): 39%
inhibition at 200 µg/mL (Ralstonia solanacearum [2]): 15%

CS(=O)(=O)c1nnc(Cc2ccc(Cl)cc2)o1
inhibition at 500 µg/mL (Ralstonia solanacearum [1]): 31%
inhibition at 200 µg/mL (Ralstonia solanacearum [2]): 19.2%

CS(=O)(=O)c1nnc(-c2ccc(F)c(F)c2)o1
inhibition at 500 µg/mL (Ralstonia solanacearum [1]): 12%
inhibition at 200 µg/mL (Ralstonia solanacearum [2]): 11.1%

COPPER HYDROXIDE [listing 1 of 2 here]
Activity (Ralstonia solanacearum [3]): 100%
Activity (Ralstonia solanacearum [4]): 53.3%
Activity (Ralstonia solanacearum [6]): 95%
Activity (Ralstonia solanacearum [7]): 50.3%
Efficacy (Ralstonia solanacearum [9]): 0%
Activity (Ralstonia solanacearum [10]): 100%
Efficacy (Ralstonia solanacearum [11]): 3.4%
Activity (Ralstonia solanacearum [12]): 100%
Efficacy (Ralstonia solanacearum [13]): 41.9%

CCS(=O)(=O)c1nnc(-c2ccc(F)cc2F)o1
inhibition at 500 µg/mL (Ralstonia solanacearum [1]): 100%
EC50 (Ralstonia solanacearum [14]; [19]): 60.3 µg/mL (≈ 220 µM)
inhibition at 200 µg/mL (Ralstonia solanacearum [2]): 92.3%

CCS(=O)(=O)c1nnc(Cc2ccc(Cl)cc2)o1
inhibition at 500 µg/mL (Ralstonia solanacearum [1]): 31.4%
inhibition at 200 µg/mL (Ralstonia solanacearum [2]): 18.7%

CS(=O)(=O)c1nnc(-c2ccccc2Br)o1
inhibition at 500 µg/mL (Ralstonia solanacearum [1]): 14.2%
inhibition at 200 µg/mL (Ralstonia solanacearum [2]): 9.9%

CCS(=O)(=O)c1nnc(-c2ccc(Cl)c([N+](=O)[O-])c2)o1
inhibition at 500 µg/mL (Ralstonia solanacearum [1]): 46%
inhibition at 200 µg/mL (Ralstonia solanacearum [2]): 17%

COPPER HYDROXIDE [listing 2 of 2 here]
EC50 (Ralstonia solanacearum [14]): 45.9 µg/mL

CCS(=O)(=O)c1nnc(-c2cccc(F)c2)o1
inhibition at 500 µg/mL (Ralstonia solanacearum [1]): 100%
EC50 (Ralstonia solanacearum [14]; [19]): 47.9 µg/mL (≈ 187 µM)
inhibition at 200 µg/mL (Ralstonia solanacearum [2]): 100%

COc1ccc(-c2nnc(S(C)(=O)=O)o2)cc1OC
inhibition at 500 µg/mL (Ralstonia solanacearum [1]): 10.1%
inhibition at 200 µg/mL (Ralstonia solanacearum [2]): 6%
